As usually defined, the EC50 is the midpoint of the concentration-response curve. As usually defined, the CC50 is the concentration giving 50% cytotoxicity. A higher CC50 goes with better tolerance by the cells. The log P is a log measure of how a compound divides between an organic and an aqueous phase. Low values mean lower lipophilicity, high ones higher lipophilicity.

Where “and” joins values, the source holds several entries; their conditions need not be identical. Identical values can stand only once. Like-named read-outs stand apart in the source and are kept apart here.

Data set [1] relates to HIV-1 RT multidrug-resistant (RTMDR) viral strain. Particulars: read-out: EC50 RTMDR (prior studies); same assays for leads and drugs; cited from earlier work.
Data set [2] is described as follows: Microsomal stability assay. Type of data set: in vitro ADME. Particulars: 1 μM compound, 0.1 mg/mL human liver microsomes, 37 °C.
Data set [3] is described as follows: CytoTox-Glo cytotoxicity assay. Type of data set: cell-based. Particulars: human, TZM-bl cells. In a few lines:
(§1)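 Run alongside the antiviral assays. TZM-bl cells were cultured for one day with graded concentrations of test compound. Percent viable cells was determined with the CytoTox-Glo kit according to the manufacturer's protocol.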

For a further data set, the system named is HIV-1 IIIB (wt). Description: HIV-1 infection assay using MT-2 cells. Type of data set: cell-based. The method in brief:
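MT-2 cells (10^4/well) infected overnight with 100 TCID50 HIV-1 IIIB in RPMI 1640 plus 10% FBS, with or without graded concentrations of test compound. Medium then replaced with compound-free medium. On day 4 post-infection, supernatants mixed with equal volume 5% Triton X-100 and p24 antigen quantified by ELISA. EC50 calculated from percent inhibition of p24 production.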

Data set [4] deals with HIV-1 NL4-3 (wild-type) virus. The experiment in a line: microbe, parasite or virus in culture. Type of data set: cell-based.
Another data set concerns HIV-1 NL4-3 K101E mutant. Type of data set: cell-based. Particulars: TZM-bl cells.
Data set [5] in a line: Aqueous solubility measurement. Type of data set: physicochemical. Particulars: triplicate.
A further data set has as its system TZM-bl cells. The experiment in a line: CytoTox-Glo cytotoxicity assay. Type of data set: cell-based. Particulars: one day, average of two independent tests. The method in brief:
as §1

Data set [6] relates to HIV-1 RTMDR (RT L74V, M41L, V106A, T215Y). Type of data set: cell-based. Particulars: TZM-bl cells.
A further data set deals with HIV-1 NL4-3 E138K mutant. Type of data set: cell-based. Particulars: TZM-bl cells.
A further data set is described as follows: Log P measurement. Type of data set: physicochemical. Particulars: measured at pH7.4 by HPLC method, triplicate.
Data set [7] deals with HIV-1 A17 (K103N and Y181C). Type of data set: cell-based. Particulars: MT-2 cells.
Data set [8] has as its system HIV-1 wild-type and resistant viral strains with RTMDR, K101E or E138K mutation. The experiment in a line: Text summary: antiviral potency over wild-type and resistant strains. Type of data set: cell-based.

As for `Cc1cc(/C=C/C#N)cc(C)c1Nc1ccnc(Nc2ccc(C#N)cc2)n1` [1b, rilpivirine, reference compound], the EC50 is 0.49 nM in data set [1]; 0.49 nM in the data set with HIV-1 IIIB (wt) (Human immunodeficiency virus 1, IIIB, MT2, read-out: EC50 IIIB (wt)); 0.44 nM in [4] (Human immunodeficiency virus 1, NL43, TZM-bl, read-out: EC50 NL4-3(wt)). Also, the “HLM t1/2” value in [2] was 39.52 min. In addition, in data set [3], the midpoint of cytotoxicity, the CC50 at 1 day, lay at 19400 nM.
Turning to `COc1cc(/C=C/C#N)cc(Br)c1Oc1ccc(N)c(Nc2ccc(C#N)cc2)n1` [8c, (E)-6-(2”-Bromo-4”-cyanovinyl-6”-methoxy)phenoxy-N^2-(4′-cyanophenyl) pyridin-2,3-diamine], in the data set on HIV-1 NL4-3 K101E mutant (versus NL4-3(wt)), the “Resistance fold change K101E” value was determined as 1.2. In addition, the EC50 came to 3.9 nM with HIV-1 NL4-3 K101E mutant (read-out: EC50 K101E); 3.46 nM in [6] (read-out: EC50 RTMDR); 4.53 nM in the data set on HIV-1 IIIB (wt) (read-out: EC50 IIIB (wt), MT-2 cells); 3.25 ± 0.89 nM in [4] (read-out: EC50 (NL4-3 infection of TZM-bl cells), mean ± SD, at least three independent experiments); 3.25 nM in [4] (read-out: EC50 NL4-3(wt), TZM-bl cells, Table 2); 6.93 nM with HIV-1 NL4-3 E138K mutant (read-out: EC50 E138K). Also, in data set [7] (read-out: EC50 A17), the EC50 came out at 84.4 nM. Also, the “Aqueous solubility pH 2.0” value in data set [5] (pH 2.0, HPLC method) amounted to 0.82 μg/mL. Also, the “Aqueous solubility pH 7.4” value in [5] (pH 7.4, HPLC method) amounted to 0.50 μg/mL. For the same molecule, the “HLM t1/2” value in [2] was 54.7 min and 54.71 min. This molecule also came in with a CC50 in the data set on TZM-bl cells of 21000 nM. The “Resistance fold change RTMDR” value in [6] (versus NL4-3(wt)) stood at 1.1. The “Resistance fold change E138K” value with HIV-1 NL4-3 E138K mutant (versus NL4-3(wt)) came to 2.1. The “log P” value in “Log P measurement” is 3.31. Also, the “Resistance fold change A17” value in data set [7] (versus IIIB (wt)) amounted to 18.6. Also, the “resistance fold change (RFC), range over resistant strains” value in data set [8] was 1.1–2.1.

The record behind these values is article PMC4085996 (ChemMedChem, 2014).
